Experimental data taken from ChEMBL document CHEMBL1933018 (Bioorg Med Chem Lett, 2012).

Tests used:
Progesterone receptor = target: T1, Progesterone receptor (Homo sapiens, UniProt P06401); experiment: Antagonist activity at progesterone receptor; assay type: functional
T1 sequence (P06401 whole entry): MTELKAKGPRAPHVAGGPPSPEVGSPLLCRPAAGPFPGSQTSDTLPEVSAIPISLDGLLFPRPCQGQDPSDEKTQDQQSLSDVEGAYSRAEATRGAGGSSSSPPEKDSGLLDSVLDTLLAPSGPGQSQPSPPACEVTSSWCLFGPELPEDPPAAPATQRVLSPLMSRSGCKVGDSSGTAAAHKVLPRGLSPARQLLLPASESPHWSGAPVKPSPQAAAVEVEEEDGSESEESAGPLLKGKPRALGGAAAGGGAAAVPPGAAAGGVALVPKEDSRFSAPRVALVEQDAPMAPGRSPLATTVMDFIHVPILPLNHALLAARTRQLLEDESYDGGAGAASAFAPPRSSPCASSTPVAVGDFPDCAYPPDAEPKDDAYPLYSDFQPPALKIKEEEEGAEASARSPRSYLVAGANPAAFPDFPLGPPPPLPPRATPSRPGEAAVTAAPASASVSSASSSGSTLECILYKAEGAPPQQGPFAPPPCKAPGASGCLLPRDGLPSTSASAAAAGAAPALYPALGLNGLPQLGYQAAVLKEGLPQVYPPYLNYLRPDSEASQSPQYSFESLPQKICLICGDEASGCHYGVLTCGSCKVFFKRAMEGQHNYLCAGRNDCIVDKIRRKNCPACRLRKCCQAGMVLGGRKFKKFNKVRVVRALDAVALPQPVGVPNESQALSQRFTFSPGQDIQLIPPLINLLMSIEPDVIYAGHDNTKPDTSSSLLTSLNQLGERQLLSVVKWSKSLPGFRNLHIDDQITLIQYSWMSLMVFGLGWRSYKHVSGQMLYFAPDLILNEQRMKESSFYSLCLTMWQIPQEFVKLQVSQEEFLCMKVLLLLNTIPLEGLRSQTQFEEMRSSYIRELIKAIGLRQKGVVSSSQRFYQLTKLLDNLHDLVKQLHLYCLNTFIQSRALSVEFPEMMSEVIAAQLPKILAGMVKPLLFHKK

[1] = Intrinsic clearance in liver microsomes; assay type: ADME, Microsome; settings: read-out: CLH
[2] = target: T2, Corticotropin-releasing factor receptor 1 (Homo sapiens, UniProt P34998); experiment: Antagonist activity at human recombinant CRF1 receptor expressed in CHO cells by cAMP assay; assay type: functional, cell-based
T2 sequence (P34998 whole entry): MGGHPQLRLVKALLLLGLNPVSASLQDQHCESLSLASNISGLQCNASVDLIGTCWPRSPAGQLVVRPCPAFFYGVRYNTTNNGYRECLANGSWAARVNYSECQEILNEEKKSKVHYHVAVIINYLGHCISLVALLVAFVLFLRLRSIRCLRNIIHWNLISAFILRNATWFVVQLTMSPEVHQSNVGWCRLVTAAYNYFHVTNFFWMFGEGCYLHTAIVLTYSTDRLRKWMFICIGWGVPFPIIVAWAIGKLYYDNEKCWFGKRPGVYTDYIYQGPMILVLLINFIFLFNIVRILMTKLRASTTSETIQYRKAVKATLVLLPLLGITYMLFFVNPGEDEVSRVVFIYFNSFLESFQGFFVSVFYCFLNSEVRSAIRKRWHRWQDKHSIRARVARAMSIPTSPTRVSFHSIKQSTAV
How it was run: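 CHO cells stably expressing recombinant human CRF-1 were grown in DMEM:F12 (1:1) with 10% FBS, 400 µg/ml Geneticin and 1% Glutamax at 37 °C, 5% CO2 to 70% confluence. 10,000 cells/well in PBS with 500 µM IBMX (final) were stimulated with hCRF (108 nM final) plus test compound. cAMP was read by HitHunter cAMP II kit. Compounds were tested repeatedly over a 0.5-log serial dilution series.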

Row | Compound | IC50 (Progesterone receptor) [nM] | microsomal CLint [1] [µL/min/mg] | Ki [2] [nM]
1 | CC#C[C@]1(O)CC[C@H]2[C@@H]3CCC(=O)C(CCC(=O)O)=C3[C@@H](c3ccc(N(C)C=O)cc3)C[C@@]21C | 430 |  | 
2 | CC#C[C@]1(O)CC[C@H]2[C@@H]3CCC4=CC(=O)CCC4=C3[C@@](Cl)(c3cc(Cl)c(N(C)C)c(Cl)c3)C[C@@]21C | 771 | 76 | 
3 | CC#C[C@]1(O)CC[C@H]2[C@@H]3CCC4=CC(=O)CCC4=C3[C@@H](c3ccc(N(C)C)cc3)C[C@@]21C [MIFEPRISTONE] |  | 92.5 | 
4 | CC#C[C@]1(O)CC[C@H]2[C@@H]3CCC4=CC(=O)CCC4=C3C(c3ccc(N(C)C)cc3)=C[C@@]21C | 307 |  | 
5 | CCCCN(CC)c1nc(C)nc2c1c(C)c(C)n2-c1c(C)cc(C)cc1C [ANTALARMIN] |  |  | 32
6 | CCCCN(CC)c1nc(C)nc2c1c(C)c(COC)n2-c1c(C)cc(C)cc1C |  |  | 11
7 | CC#C[C@]1(O)CC[C@H]2[C@@H]3CCC4=CC(=O)CCC4=C3[C@@H](c3ccc(N(C)C=O)cc3)C[C@@]21C | 10 | 81 | 
8 | CCCCN(CC)c1nc(C)nc2c1c(C)c(CO)n2-c1c(C)cc(C)cc1C |  |  | 6
9 | CCCCN(CC)c1nc(C)nc2c1c(C)c(C=O)n2-c1c(C)cc(C)cc1C |  |  | 52
